Activity calls are given as the source filed them. No cut-off for these calls is given here.
Tests used:
[1] = target: Dual specificity mitogen-activated protein kinase kinase 1 (Homo sapiens, UniProt Q02750); experiment: Inhibition of MEK1 in human HEK293 cells after 1 hr by competition binding assay; format: cell-based
In short: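 KINOMEscan competition binding. Binding reactions ran at rt for 1 h. Unbound kinase was captured on an immobilized affinity ligand and quantified by qPCR. Each kinase was tested individually.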

[2] = Oral bioavailability in Cynomolgus monkey at 10 mg/kg; format: ADME, organism-based, Macaca fascicularis; details: in vivo
In short: (§1)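 Male non-naive cynomolgus monkeys (2.6–3.4 kg) and beagle dogs (10.3–11.9 kg), n = 3 each, were dosed in a crossover design with a ≥7-day washout. Doses were 10 mg/kg by nasogastric gavage and 1 mg/kg as a saphenous iv bolus, both free base in 22% HPβCD. Animals were fasted overnight until about 4 h post dose. Femoral plasma was sampled from predose to 24 h and analyzed by LC-MS/MS. Parameters came from noncompartmental analysis; mean ± SD reported.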

[3] = target: Serine/threonine-protein kinase B-raf (Homo sapiens, UniProt P15056, V600E)
[4] = target: Macrophage colony-stimulating factor 1 receptor (Homo sapiens, UniProt P07333); experiment: Inhibition of CSF1R in human HEK293 cells after 1 hr by competition binding assay; format: cell-based
In short: (§2)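 Unbound kinase was captured on immobilized affinity ligand and quantified by qPCR. Kd came from eleven serial 3-fold dilutions, as the mean of duplicates.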

Mus musculus [5] = experiment: Toxicity in athymic nude mouse xenografted with human COLO205 cells at 30 mg/kg, po bid for 14 days measured upto 1 week post dosing; format: organism-based, COLO 205; set-up: dose 30 mg/kg, route oral; details: in vivo
In short: (§3)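 Athymic nude mice (20–25 g) were inoculated subcutaneously in the flank with 1×10^6 Colo-205 cells. At 150–200 mm3 they were randomized (n = 10/group) to oral vehicle (22% HPβCD) or 10, 30 or 100 mg/kg BID for 14 days. Calipers were used three times weekly. Body weight and behavior were monitored, with 7–10 days of follow-up after dosing. Partial regression meant volume falling in ≥3 successive measurements, ending below baseline but still palpable.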

[6] = target: Phosphatidylinositol 4,5-bisphosphate 3-kinase catalytic subunit beta isoform (Homo sapiens, UniProt P42338); experiment: Inhibition of PIK3-CB in human HEK293 cells after 1 hr by competition binding assay; format: cell-based; in short: as §2
[7] = target: ALK tyrosine kinase receptor (Homo sapiens, UniProt Q9UM73); experiment: Inhibition of ALK in human HEK293 cells after 1 hr by competition binding assay; format: cell-based; in short: as §2
COLO 205 [8] = experiment: Cytotoxicity against human COLO205 cells expressing BRAF V600E mutant after 72 hrs by cell titer blue assay; format: functional, cell-based; details: COLO 205, 72 h
In short: (§4)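 Cells were grown in ATCC-recommended media and kept overnight in 0.5% serum. They were then exposed to compound for 72 h, and Cell Titer Blue was added for 3 h. EC50 came from fluorometric concentration−response curves, run in duplicate and repeated at least once.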

Mus musculus [9] = experiment: Toxicity in athymic nude mouse xenografted with human COLO205 cells at 100 mg/kg, po bid for 14 days; format: organism-based, COLO 205; set-up: dose 100 mg/kg, route oral; details: in vivo, 336 h; in short: as §3
Hs-578T = experiment: Cytotoxicity against human Hs578T cells expressing wild type BRAF after 72 hrs by cell titer blue assay; format: functional, cell-based; in short: as §4
COLO 205 [10] = experiment: Antitumor activity against human COLO205 cells xenografted in athymic nude mouse at 30 mg/kg, po bid for 14 days; format: functional, organism-based; set-up: dose 30 mg/kg
In short: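 Athymic nude mice carried subcutaneous flank Colo-205 xenografts (1 × 10^6 cells), randomized at 150−200 mm3 (n = 10/group). Oral dosing BID for 14 days in 22% HPβCD against vehicle controls. Caliper volumes W2(L/2) taken three times weekly. Partial regression: volume fell in ≥3 successive measurements to below the starting volume while the tumor stayed palpable.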

[11] = AUC (infinity) in athymic nude mouse at 100 mg/kg, po; format: ADME, organism-based; set-up: time infinity, dose 100 mg/kg, route oral; details: plasma
In short: (§5)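 Single-dose PK. Rats: male Sprague−Dawley, jugular-catheterized, 1 mg/kg iv in 3:1 PEG400/water (n = 2) and 10 mg/kg po in Pharmatek #6 (n = 3). Female athymic nude mice: 100 mg/kg po in Pharmatek #6 (n = 3). Beagle dogs and male cynomolgus monkeys (n = 3): crossover, 1 mg/kg iv and 10 mg/kg po in 22% HPβCD, overnight fast. Plasma LC-MS/MS to 24 h; noncompartmental parameters, mean ± SD.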

Mus musculus [12] = experiment: Toxicity in athymic nude mouse xenografted with human COLO205 cells at 30 mg/kg, po bid for 14 days; format: organism-based, COLO 205; set-up: dose 30 mg/kg, route oral; details: in vivo, 336 h; in short: as §3
[13] = Intrinsic clearance in Cynomolgus monkey liver microsomes; format: ADME, Macaca fascicularis, Microsome
In short: (§6)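 Pooled liver microsomes (0.5 mg/mL) in 0.1 M phosphate pH 7.4 with 6.5 mM MgCl2 and compound at 1 μM (0.2% DMSO). NADPH (1 mM) started the reaction at 37 °C, with minus-NADPH and testosterone controls. Aliquots taken at 0, 5, 15, 30 and 60 min were quenched in acetonitrile; duplicates.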

[14] = AUC (0 to 24 hrs) in beagle dog at 10 mg/kg, po; format: ADME, organism-based, Canis lupus familiaris; set-up: time < 24 hr, dose 10 mg/kg, route oral; details: plasma; in short: as §5
hERG (KCNH2) = hERG (KCNH2) (Homo sapiens, UniProt Q12809); experiment: Inhibition of human ERG at 10 uM
In short: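 Whole-cell patch clamp on CHO cells stably expressing hERG. Baseline was set in external solution with 0.1% DMSO. Test article was then applied until steady state, up to 12 min.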

[15] = Volume of distribution in Cynomolgus monkey at 1 mg/kg, iv and 10 mg/kg, po; format: ADME, organism-based, Macaca fascicularis; details: in vivo; in short: as §1
[16] = Half life in dog liver microsomes; format: ADME, Canis lupus familiaris, Microsome; in short: as §6
[17] = target: Tyrosine-protein kinase JAK3 (Homo sapiens, UniProt P52333); experiment: Inhibition of JAK3 in human HEK293 cells after 1 hr by competition binding assay; format: cell-based; in short: as §2
HCT-116 = experiment: Cytotoxicity against human HCT116 cells expressing wild type BRAF after 72 hrs by cell titer blue assay; format: functional, cell-based; details: HCT-116, 72 h; in short: as §4
[18] = Clearance in beagle dog at 1 mg/kg, iv and 10 mg/kg, po; format: ADME, organism-based, Canis lupus familiaris; details: in vivo; in short: as §5
[19] = Volume of distribution in Sprague-Dawley rat at 1 mg/kg, iv and 10 mg/kg, po; format: ADME, organism-based; details: in vivo
In short: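 Male Sprague-Dawley rats (250–350 g, jugular-catheterized) received a single dose either iv at 1 mg/kg in 3:1 PEG400/water (n = 2) or po at 10 mg/kg in Pharmatek #6 (n = 3). Plasma was sampled at 5 min (iv only), 15 and 30 min, and 1, 2, 4, 6 and 24 h. Samples were analyzed by LC-MS/MS after acetonitrile precipitation. Parameters came from noncompartmental linear-trapezoidal analysis of individual animals.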

Mus musculus [20] = experiment: Inhibition of BRAF V600E mutant-mediated MEK phosphorylation in human COLO205 cells xenografted in athymic nude mouse at 55 mg/kg, po after 2 hrs; format: functional; details: COLO 205, 2 h
In short: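 Mice bearing Colo-205 xenografts got one oral dose in 22% HPβCD; vehicle controls were run. Tumors were collected at time points over 24 h and lysed. pMEK and total MEK in the lysates were measured by immunoblotting and ELISA, and pMEK was normalized to total MEK.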

SK-MEL-28 = experiment: Cytotoxicity against human SK-MEL-28 cells expressing BRAF V600E mutant after 72 hrs by cell titer blue assay; format: functional, cell-based; details: SK-MEL-28, 72 h; in short: as §4
[21] = Half life in mouse liver microsomes; format: ADME, Microsome; in short: as §6

Chain of Serine/threonine-protein kinase B-raf (P15056 2-766 V600E limits assumed): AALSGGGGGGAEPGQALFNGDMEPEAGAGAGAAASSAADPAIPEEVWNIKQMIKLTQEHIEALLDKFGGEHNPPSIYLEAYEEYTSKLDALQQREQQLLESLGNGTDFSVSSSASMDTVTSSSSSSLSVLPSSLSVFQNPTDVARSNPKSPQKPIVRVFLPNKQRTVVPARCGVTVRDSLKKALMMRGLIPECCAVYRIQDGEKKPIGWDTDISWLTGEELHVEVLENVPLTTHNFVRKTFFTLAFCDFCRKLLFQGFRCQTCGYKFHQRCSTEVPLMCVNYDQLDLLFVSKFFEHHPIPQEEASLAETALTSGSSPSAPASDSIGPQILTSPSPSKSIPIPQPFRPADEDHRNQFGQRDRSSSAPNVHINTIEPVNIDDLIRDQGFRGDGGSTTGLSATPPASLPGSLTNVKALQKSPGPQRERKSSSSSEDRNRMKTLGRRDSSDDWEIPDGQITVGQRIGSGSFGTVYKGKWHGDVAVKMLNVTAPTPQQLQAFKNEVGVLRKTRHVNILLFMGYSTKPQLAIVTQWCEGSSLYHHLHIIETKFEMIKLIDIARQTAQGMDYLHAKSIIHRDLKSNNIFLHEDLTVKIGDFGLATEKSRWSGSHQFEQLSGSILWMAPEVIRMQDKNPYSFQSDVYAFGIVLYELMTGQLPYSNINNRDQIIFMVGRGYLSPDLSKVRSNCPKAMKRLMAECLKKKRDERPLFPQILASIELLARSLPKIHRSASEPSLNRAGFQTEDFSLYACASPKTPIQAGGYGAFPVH
Chain of ALK tyrosine kinase receptor (Q9UM73 whole entry): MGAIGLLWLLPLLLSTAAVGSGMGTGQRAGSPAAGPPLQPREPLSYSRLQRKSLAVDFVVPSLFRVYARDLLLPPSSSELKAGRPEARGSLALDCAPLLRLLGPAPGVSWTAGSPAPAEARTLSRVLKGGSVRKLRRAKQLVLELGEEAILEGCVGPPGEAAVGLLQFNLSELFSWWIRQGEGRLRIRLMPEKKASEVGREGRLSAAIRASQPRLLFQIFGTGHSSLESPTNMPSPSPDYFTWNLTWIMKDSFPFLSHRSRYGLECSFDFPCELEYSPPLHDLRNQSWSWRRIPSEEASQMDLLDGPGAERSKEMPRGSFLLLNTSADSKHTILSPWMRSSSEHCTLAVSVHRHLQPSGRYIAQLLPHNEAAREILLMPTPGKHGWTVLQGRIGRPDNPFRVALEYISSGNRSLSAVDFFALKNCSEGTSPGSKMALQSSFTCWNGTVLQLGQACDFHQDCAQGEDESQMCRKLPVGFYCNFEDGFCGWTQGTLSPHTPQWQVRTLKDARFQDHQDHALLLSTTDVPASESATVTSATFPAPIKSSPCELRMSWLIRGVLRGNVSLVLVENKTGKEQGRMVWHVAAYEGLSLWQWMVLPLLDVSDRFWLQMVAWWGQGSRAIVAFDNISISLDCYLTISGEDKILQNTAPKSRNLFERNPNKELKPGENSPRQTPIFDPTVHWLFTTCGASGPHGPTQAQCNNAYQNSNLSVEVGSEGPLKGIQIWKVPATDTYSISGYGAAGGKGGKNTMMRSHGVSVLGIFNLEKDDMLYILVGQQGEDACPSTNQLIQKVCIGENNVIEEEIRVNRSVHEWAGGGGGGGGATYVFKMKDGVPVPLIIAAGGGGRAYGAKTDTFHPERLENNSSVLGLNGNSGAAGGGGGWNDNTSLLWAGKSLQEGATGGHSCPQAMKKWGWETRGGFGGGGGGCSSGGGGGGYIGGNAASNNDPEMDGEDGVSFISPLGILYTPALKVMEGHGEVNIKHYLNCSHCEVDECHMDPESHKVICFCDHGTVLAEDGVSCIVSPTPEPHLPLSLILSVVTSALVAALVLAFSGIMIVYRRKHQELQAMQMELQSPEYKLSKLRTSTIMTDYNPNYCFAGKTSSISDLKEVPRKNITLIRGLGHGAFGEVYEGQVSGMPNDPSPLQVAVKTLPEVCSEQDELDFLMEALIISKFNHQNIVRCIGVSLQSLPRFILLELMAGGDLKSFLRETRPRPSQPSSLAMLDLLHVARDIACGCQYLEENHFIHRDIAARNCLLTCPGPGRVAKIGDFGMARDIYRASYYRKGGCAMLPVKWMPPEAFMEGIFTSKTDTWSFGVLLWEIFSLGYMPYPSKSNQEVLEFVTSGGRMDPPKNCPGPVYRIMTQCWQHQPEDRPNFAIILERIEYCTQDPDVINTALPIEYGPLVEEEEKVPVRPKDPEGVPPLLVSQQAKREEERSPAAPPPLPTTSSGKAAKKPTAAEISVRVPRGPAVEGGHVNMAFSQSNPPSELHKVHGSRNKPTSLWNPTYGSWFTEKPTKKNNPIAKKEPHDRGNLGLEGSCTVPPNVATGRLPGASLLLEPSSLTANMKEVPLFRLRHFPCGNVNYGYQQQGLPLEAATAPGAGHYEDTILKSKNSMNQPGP
Chain of hERG (KCNH2) (Q12809 whole entry): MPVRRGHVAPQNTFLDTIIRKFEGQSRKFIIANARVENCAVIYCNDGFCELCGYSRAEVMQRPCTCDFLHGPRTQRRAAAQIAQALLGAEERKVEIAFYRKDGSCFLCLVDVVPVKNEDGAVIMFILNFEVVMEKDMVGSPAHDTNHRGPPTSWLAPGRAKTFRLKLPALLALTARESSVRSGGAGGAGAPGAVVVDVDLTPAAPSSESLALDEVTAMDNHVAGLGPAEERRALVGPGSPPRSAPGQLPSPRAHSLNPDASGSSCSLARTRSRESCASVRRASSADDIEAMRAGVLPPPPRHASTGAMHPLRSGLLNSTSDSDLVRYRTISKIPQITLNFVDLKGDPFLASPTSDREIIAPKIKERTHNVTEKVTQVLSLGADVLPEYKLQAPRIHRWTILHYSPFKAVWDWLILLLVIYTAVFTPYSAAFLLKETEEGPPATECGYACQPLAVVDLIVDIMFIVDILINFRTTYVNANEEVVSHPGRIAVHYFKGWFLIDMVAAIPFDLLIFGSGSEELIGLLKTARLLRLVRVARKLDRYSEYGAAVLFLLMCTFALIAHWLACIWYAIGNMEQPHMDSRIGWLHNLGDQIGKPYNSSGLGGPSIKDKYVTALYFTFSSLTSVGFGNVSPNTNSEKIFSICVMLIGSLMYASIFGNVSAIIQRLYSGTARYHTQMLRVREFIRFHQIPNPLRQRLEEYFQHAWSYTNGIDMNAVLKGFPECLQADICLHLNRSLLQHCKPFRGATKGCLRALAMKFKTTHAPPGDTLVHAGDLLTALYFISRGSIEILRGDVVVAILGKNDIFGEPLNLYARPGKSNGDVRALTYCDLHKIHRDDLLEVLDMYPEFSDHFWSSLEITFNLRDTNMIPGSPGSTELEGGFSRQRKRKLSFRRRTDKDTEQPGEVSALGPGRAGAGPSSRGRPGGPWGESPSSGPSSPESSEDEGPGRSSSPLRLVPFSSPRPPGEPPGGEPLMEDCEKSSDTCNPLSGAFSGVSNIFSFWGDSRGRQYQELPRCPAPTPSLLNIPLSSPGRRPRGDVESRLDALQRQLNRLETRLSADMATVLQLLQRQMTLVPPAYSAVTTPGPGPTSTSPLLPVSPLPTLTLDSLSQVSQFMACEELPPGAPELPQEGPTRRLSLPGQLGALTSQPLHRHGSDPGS
Chain of Phosphatidylinositol 4,5-bisphosphate 3-kinase catalytic subunit beta isoform (P42338 whole entry, canonical isoform): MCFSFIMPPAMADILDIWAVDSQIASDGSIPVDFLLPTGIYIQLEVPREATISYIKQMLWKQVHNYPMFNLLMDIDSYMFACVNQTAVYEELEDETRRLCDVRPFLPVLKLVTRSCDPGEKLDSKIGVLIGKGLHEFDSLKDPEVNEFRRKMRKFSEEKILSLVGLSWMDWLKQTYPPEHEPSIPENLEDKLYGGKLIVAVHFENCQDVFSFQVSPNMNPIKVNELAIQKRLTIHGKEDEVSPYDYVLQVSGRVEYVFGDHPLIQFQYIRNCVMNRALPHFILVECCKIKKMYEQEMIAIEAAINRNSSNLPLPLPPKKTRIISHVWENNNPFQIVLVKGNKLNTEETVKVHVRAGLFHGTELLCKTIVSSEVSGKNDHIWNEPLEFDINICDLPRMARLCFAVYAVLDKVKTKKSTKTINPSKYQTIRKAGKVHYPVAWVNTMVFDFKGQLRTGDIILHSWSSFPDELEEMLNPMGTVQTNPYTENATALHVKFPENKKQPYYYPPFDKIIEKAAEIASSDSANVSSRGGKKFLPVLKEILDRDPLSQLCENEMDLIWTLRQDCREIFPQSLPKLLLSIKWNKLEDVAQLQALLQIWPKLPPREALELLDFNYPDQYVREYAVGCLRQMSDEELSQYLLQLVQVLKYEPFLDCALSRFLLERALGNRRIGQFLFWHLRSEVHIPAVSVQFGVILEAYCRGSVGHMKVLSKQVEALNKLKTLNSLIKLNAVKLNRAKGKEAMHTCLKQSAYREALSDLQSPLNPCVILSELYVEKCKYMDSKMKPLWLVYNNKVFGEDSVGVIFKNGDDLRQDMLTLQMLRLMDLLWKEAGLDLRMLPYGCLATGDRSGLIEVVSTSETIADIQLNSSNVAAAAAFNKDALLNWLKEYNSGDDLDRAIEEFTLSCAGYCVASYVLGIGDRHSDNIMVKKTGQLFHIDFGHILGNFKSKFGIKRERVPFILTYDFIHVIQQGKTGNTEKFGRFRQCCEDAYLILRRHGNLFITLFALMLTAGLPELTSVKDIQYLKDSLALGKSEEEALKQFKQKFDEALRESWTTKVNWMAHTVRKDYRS
Chain of Dual specificity mitogen-activated protein kinase kinase 1 (Q02750 whole entry): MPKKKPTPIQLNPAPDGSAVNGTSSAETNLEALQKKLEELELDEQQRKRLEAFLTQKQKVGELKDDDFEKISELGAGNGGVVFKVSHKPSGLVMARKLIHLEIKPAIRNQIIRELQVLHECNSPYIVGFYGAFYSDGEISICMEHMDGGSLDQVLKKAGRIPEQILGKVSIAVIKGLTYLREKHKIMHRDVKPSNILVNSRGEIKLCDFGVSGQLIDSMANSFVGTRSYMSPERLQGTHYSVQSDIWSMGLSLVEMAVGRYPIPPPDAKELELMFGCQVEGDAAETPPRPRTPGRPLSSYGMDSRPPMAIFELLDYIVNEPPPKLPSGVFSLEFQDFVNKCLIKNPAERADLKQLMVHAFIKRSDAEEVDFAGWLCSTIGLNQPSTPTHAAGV

Question: Which Kd [1] does the source give for `COc1cc2ncnc(Oc3cccc(NC(=O)Nc4cc(C(C)(C)C(F)(F)F)on4)c3)c2cc1OC` [CEP-32496] here?
Answer: 7.1 µM

Question: And the bioavailability [2]?
Answer: 100%

Question: What about the IC50 [3] of the same compound?
Answer: 0.082 µM

Question: What about the Kd [4] of the same compound?
Answer: 0.009 µM

Question: What about the Activity (Mus musculus [5]) of the same compound?
Answer: Non-toxic

Question: What about the Kd [6] of the same compound?
Answer: > 10 µM

Question: And the Kd [7]?
Answer: > 10 µM

Question: What about the EC50 (COLO 205 [8]) of the same compound?
Answer: 0.036 µM

Question: What about the Activity (Mus musculus [9]) of the same compound?
Answer: Non-toxic

Question: What about the EC50 (Hs-578T) of the same compound?
Answer: 2.74 µM

Question: What about the Activity (COLO 205 [10]) of the same compound?
Answer: Active

Question: What about the AUC(0-inf) [11] of the same compound?
Answer: 394 µM·h

Question: And the Activity (Mus musculus [12])?
Answer: Non-toxic

Question: And the CLH [13]?
Answer: < 23 µL/min/mg

Question: What about the AUC(0-t) at 24 h [14] of the same compound?
Answer: 55.1 µM·h

Question: What about the inhibition at 10 µM (hERG (KCNH2)) of the same compound?
Answer: < 10%

Question: And the Vd [15]?
Answer: 2.5 L/kg

Question: What about the half-life [16] of the same compound?
Answer: > 1 h

Question: What about the Kd [17] of the same compound?
Answer: > 10 µM

Question: What about the EC50 (HCT-116) of the same compound?
Answer: 0.669 µM

Question: And the clearance [18]?
Answer: 5 mL/min/kg

Question: And the Vd [19]?
Answer: 1.6 L/kg

Question: And the inhibition in vivo at 55 mg/kg (Mus musculus [20])?
Answer: 75%

Question: What about the EC50 (SK-MEL-28) of the same compound?
Answer: 0.454 µM

Question: What about the half-life [21] of the same compound?
Answer: > 1 h

Reference: ChEMBL document CHEMBL2029242 (J Med Chem, 2012)
